Calls of active or inactive are those of the source. The calls are words filed in the database; no cut-off is given here.
What was measured:
[1] = Induction in caspase-mediated apoptosis in human NB4-DR1 cells assessed as necrotic cells at 50 uM incubated for 24 hrs by Annexin V-FITC/propidium iodide staining based flow cytometry analysis (reference value: 0.19%); assay type: functional
[2] = Induction in caspase-mediated apoptosis in human NB-4 cells assessed as late apoptotic cells at 100 uM incubated for 24 hrs by Annexin V-FITC/propidium iodide staining based flow cytometry analysis (reference value: 1.06%); assay type: functional
[3] = Induction in caspase-mediated apoptosis in human NB4-DR1 cells assessed as late apoptotic cells at 25 uM incubated for 24 hrs in presence of Z-VAD-FMK by Annexin V-FITC/propidium iodide staining based flow cytometry analysis (reference value: 2.54%); assay type: functional
[4] = Cytotoxicity against HUVEC assessed as cell viability at 0 to 50 uM incubated for 24 hrs by CCK-8 assay relative to control; assay type: cell-based; settings: human, dose 0-50 µM, read-out: Activity
Outline: (§1)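 HUVEC and LO2 normal cells were cultured in RPMI-1640 or DMEM with 10% FBS at 37 °C, 5% CO2, and seeded at 3 × 10^4 cells/well. They were exposed for 24 h to graded concentrations. CCK-8 incubation was 3 h at 37 °C, with A450 read and viability expressed versus untreated control. Three independent experiments, mean ± SEM.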

[5] = Induction in caspase-mediated apoptosis in human NB-4 cells assessed as early apoptotic cells at 12.5 uM incubated for 24 hrs in presence of Z-VAD-FMK by Annexin V-FITC/propidium iodide staining based flow cytometry analysis (reference value: 1.84%); assay type: functional
[6] = Induction in caspase-mediated apoptosis in human NB-4 cells assessed as early apoptotic cells at 25 uM incubated for 24 hrs by Annexin V-FITC/propidium iodide staining based flow cytometry analysis (reference value: 2.02%); assay type: functional
[7] = Induction in caspase-mediated apoptosis in human NB-4 cells assessed as late apoptotic cells at 100 uM incubated for 24 hrs in presence of Z-VAD-FMK by Annexin V-FITC/propidium iodide staining based flow cytometry analysis (reference value: 1.15%); assay type: functional
[8] = Induction in caspase-mediated apoptosis in human NB-4 cells assessed as necrotic cells at 50 uM incubated for 24 hrs by Annexin V-FITC/Propidium iodide staining based flow cytometry analysis (reference value: 0.352%); assay type: functional
[9] = Induction in caspase-mediated apoptosis in human NB4-DR1 cells assessed as necrotic cells at 25 uM incubated for 24 hrs in presence of Z-VAD-FMK by Annexin V-FITC/propidium iodide staining based flow cytometry analysis (reference value: 0.223%); assay type: functional
[10] = Cytotoxicity against human L02 cells assessed as cell viability at 0 to 50 uM incubated for 24 hrs by CCK-8 assay relative to control; assay type: cell-based; settings: dose 0-50 µM, read-out: Activity; outline: as §1
[11] = Induction in caspase-mediated apoptosis in human NB-4 cells assessed as viable cells at 100 uM incubated for 24 hrs in presence of Z-VAD-FMK by Annexin V-FITC/propidium iodide staining based flow cytometry analysis (reference value: 96.8%); assay type: functional; settings: read-out: Activity
[12] = Induction in caspase-mediated apoptosis in human NB4-DR1 cells assessed as necrotic cells at 25 uM incubated for 24 hrs by Annexin V-FITC/propidium iodide staining based flow cytometry analysis (reference value: 0.19%); assay type: functional
[13] = target: Glycogen synthase kinase-3 beta (Homo sapiens, UniProt P49841); assay: Binding affinity to recombinant human GSK-3beta assessed as covalent bond formation between compound and enzyme by measuring mass changes by […] analysis
Outline: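 Human recombinant GSK-3β (10 μM stock in 50 mM HEPES, 1 mM EDTA, 2 mM EGTA, 15 mM Mg(OAc)2) was incubated with compound in DMSO (1.6 μL of 500 μM into 14.4 μL) at 30 °C with shaking for 30 min. Intact protein was run on C4 LC over a 5–100% acetonitrile/0.1% formic acid gradient into positive-ion Q-TOF MS, and mass shift was read.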

[14] = Induction in caspase-mediated apoptosis in human NB-4 cells assessed as early apoptotic cells at 100 uM incubated for 24 hrs by Annexin V-FITC/propidium iodide staining based flow cytometry analysis (reference value: 2.02%); assay type: functional
[15] = Toxicity in BALB/c mouse xenografted with human NB-4 cells assessed as body weight loss at 15 mg/kg/day, ip administered for 2 weeks; assay type: organism-based; settings: in vivo, 336 h
Outline: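 Female Balb/c nude mice (4 weeks old) injected subcutaneously in the right flank with 2 × 10^6 NB4 cells. At about 0.5 cm tumour diameter, mice were randomised (n = 5). Dosing was 15 mg/kg/d i.p. in corn oil, or corn-oil vehicle, daily for 2 weeks, with body weight recorded throughout; mean ± SEM.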

[16] = Induction in caspase-mediated apoptosis in human NB4-DR1 cells assessed as early apoptosis cells at 25 uM incubated for 24 hrs in presence of Z-VAD-FMK by Annexin V-FITC/propidium iodide staining based flow cytometry analysis (reference value: 0.875%); assay type: functional
[17] = Induction in caspase-mediated apoptosis in human NB-4 cells assessed as late apoptotic cells at 12.5 uM incubated for 24 hrs in presence of Z-VAD-FMK by Annexin V-FITC/propidium iodide staining based flow cytometry analysis (reference value: 1.15%); assay type: functional
[18] = Induction in caspase-mediated apoptosis in human NB4-DR1 cells assessed as viable cells at 50 uM incubated for 24 hrs in presence of Z-VAD-FMK by Annexin V-FITC/propidium iodide staining based flow cytometry analysis (reference value: 96.4%); assay type: functional; settings: read-out: Activity
[19] = Induction in caspase-mediated apoptosis in human NB4-DR1 cells assessed as necrotic cells at 12.5 uM incubated for 24 hrs in presence of Z-VAD-FMK by Annexin V-FITC/propidium iodide staining based flow cytometry analysis (reference value: 0.223%); assay type: functional
[20] = target: Glycogen synthase kinase-3 alpha (Homo sapiens) (UniProt P49840); assay: Inhibition of recombinant human GSK-3alpha at 100 uM by mobility shift assay relative to control
[21] = Cytotoxicity against human L02 assessed as cell viability at 100 uM incubated for 24 hrs by CCK-8 assay relative to control; assay type: cell-based; settings: L02 cells, read-out: Activity; outline: as §1
[22] = test system: NB4-DR1; assay: Antiproliferative activity against human NB4-DR1 cells assessed as reduction in cell viability incubated for 24 hrs by CCK-8 assay; assay type: functional, cell-based; settings: NB4-DR1, 24 h
Outline: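 Cells were grown in RPMI-1640 or high-glucose DMEM with 10% FBS at 37 °C, 5% CO2, and seeded at 3 × 10^4 cells/well. Exposure was 24 h across serial concentrations (0−1000 μM in the screen). […] Three independent experiments, mean ± SEM.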

[23] = Induction in caspase-mediated apoptosis in human NB-4 cells assessed as viable cells at 12.5 uM incubated for 24 hrs in presence of Z-VAD-FMK by Annexin V-FITC/propidium iodide staining based flow cytometry analysis (reference value: 96.8%); assay type: functional; settings: read-out: Activity
[24] = Induction in caspase-mediated apoptosis in human NB4-DR1 cells assessed as late apoptotic cells at 100 uM incubated for 24 hrs in presence of Z-VAD-FMK by Annexin V-FITC/propidium iodide staining based flow cytometry analysis (reference value: 2.54%); assay type: functional

Chain of Glycogen synthase kinase-3 beta (P49841 whole entry, looked up): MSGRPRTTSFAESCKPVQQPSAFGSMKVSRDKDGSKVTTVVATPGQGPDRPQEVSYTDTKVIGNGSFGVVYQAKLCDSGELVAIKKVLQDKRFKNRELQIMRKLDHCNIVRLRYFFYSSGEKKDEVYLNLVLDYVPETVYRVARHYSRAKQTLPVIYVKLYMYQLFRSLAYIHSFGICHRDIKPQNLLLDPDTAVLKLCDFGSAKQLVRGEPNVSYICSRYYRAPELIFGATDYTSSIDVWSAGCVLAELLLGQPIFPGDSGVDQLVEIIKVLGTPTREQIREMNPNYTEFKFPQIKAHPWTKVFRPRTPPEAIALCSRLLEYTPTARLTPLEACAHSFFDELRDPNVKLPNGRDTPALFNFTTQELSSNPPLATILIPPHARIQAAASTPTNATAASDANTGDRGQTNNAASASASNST
Chain of Glycogen synthase kinase-3 alpha (Homo sapiens) (P49840 2-483 limits assumed): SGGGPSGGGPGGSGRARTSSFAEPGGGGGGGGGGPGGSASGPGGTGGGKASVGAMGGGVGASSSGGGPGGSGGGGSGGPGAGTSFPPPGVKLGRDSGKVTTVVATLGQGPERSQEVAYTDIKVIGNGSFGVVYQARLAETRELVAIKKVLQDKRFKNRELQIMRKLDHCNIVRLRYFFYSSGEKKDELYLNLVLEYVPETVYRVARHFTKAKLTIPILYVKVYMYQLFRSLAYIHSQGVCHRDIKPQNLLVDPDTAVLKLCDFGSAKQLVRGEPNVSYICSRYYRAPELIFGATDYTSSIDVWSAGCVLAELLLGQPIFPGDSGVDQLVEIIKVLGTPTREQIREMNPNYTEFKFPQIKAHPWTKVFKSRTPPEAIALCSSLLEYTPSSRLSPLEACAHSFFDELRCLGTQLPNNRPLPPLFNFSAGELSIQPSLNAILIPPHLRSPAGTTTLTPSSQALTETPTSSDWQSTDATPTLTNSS

`C=CC(=O)N1C(=O)CC(c2ccc(F)cc2)Sc2ccccc21` (centres undefined) showed an Activity [1] of 2.29%, an Activity [2] of 85.5% and an Activity [3] of 5.45%. The viability at 24 h, up to 50 µM [4] was > 80%, the Activity [5] was 4.58% and the Activity [6] was 6.44%. The Activity [7] was 19.6%, the Activity [8] was 4.51% and the Activity [9] was 0.485%. The viability at 24 h, up to 50 µM [10] was > 80%, the viability at 100 µM [11] was 72.2% and the Activity [12] was 1.32%. For the same compound, the Activity [13] was “Active”, the Activity [14] was 4.21% and the Activity [15] was “Toxic”. The Activity [16] was 1.04%, the Activity [17] was 7.39% and the viability at 50 µM [18] was 91.3%. For the same compound, the Activity [19] was 0.332%, the inhibition [20] was 87.3% and the viability at 24 h, 100 µM [21] was > 70%. The IC50 [22] was 26.4 µM, the viability at 12.5 µM [23] was 86.4% and the Activity [24] was 14.2%.

Reference: ChEMBL document CHEMBL5036319, “Discovery of Novel Benzothiazepinones as Irreversible Covalent Glycogen Synthase Kinase 3β Inhibitors for the Treatment of Acute Promyelocytic Leukemia” (J Med Chem, 2021)
